Source: PubChem (Sanford-Burnham Center for Chemical Genomics)
APJ agonist: agonists of human APJ apelin receptor; CHO-K1 APJ PathHunter beta-arrestin, luminescence; 0% DMSO wells, 100% apelin; activation, % at 20 µM; actives 0.11% (n = 330,000); AID 2520;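 active = activation more than six SD over the plate average, tested at 20 µM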;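 also: 0% = DMSO alone and 100% = apelin-13 at 10 nM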
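Test system – PathHunter CHO-K1 APJ (AGTRL-1) beta-arrestin reporter cells · Input – 1000 cells/well · Compound – single test compound dose, 20 µM final, 1% DMSO · Times – compound stimulation 90 min at 25 °C, detection 60 min · Technique – beta-gal luminescence · Read-out basis – APJ–arrestin association signal · Control set – negative DMSO alone, positive Apelin-13 at 10 nM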
CCR6 antag: antagonists of human CCR6 receptor | P51684 | CHO-K1 CCR6 PathHunter beta-arrestin, luminescence, CCL20-stimulated | inhibition, % at 20 µM | actives 0.49% (n = 340,000);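 active = compounds whose inhibition of the agonist-driven luminescence signal at 20 µM reaches about 50%, limit read from the data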;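 also: cells stimulated with CCL20 at 14 nM final; plate controls were DMSO with CCL20 for no effect and DMSO without agonist for full effect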
Target sequence (P51684 whole entry, looked up): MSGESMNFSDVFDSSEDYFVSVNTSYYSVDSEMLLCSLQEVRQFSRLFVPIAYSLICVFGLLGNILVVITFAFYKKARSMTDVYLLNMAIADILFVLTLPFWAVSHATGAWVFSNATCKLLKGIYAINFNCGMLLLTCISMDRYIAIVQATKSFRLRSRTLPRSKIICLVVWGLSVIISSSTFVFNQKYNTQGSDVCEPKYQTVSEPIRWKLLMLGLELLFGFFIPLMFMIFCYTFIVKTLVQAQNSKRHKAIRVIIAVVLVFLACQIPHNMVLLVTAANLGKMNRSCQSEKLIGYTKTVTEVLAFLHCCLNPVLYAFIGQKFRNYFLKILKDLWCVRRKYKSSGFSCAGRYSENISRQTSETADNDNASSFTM
EBI2 block: EBI2 (human) antagonism | EBI2 beta-arrestin recruitment, luminescence, 7a,25-OHC stimulated | actives 0.81% (n = 360,000) | AID 651636 | P32249 | inhibition, % at 5 µM; in the data active = inhibition above about 38%;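 also: enzyme fragment complementation signal reports receptor beta-arrestin coupling in cells; 0% = agonist plus DMSO wells and 100% = wells without agonist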
APJ antagonist: APJ receptor antagonism. P35414. CHO-K1 APJ beta-arrestin complementation, luminescence. inhibition, % at 20 µM. actives 0.32% (n = 330,000). AID 2521;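 active = inhibition above about 40% at 20 µM, limit read from the data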;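 also: cells challenged with 10 nM apelin-13 agonist together with compound; plate controls were apelin-13 plus DMSO wells for no effect and DMSO wells lacking apelin-13 for full effect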
CXCR6 inh: blocks human CXCR6 beta-arrestin recruitment. actives 0.36% (n = 360,000). CHO-K1 PathHunter CXCR6 beta-arrestin, luminescence. inhibition, % at 20 µM. O00574; in the data active = inhibition above about 34%, passing the limit was not always enough;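 also: antagonist mode with CXCL16 agonist at 10 nM final; 0% = 10 nM CXCL16 with DMSO and 100% = unstimulated wells without agonist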
APJ ag confirm: APJ receptor agonism confirmation | shares compounds with APJ agonist | CHO-K1 APJ PathHunter beta-arrestin, luminescence | activation, % at 20 µM | actives 10% (n = 310) | AID 2764;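 active = activation above 40%, taking the highest of four retests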;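 also: plate controls were DMSO wells for no effect and apelin-13 at 10 nM for full effect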
Numbers without * were called inactive; nt = not tested or not shown. An excerpt weighted towards active compounds, which were near 1.5% of everything screened.

SMILES	APJ agonist	CCR6 antag	EBI2 block	APJ antagonist	CXCR6 inh	APJ ag confirm
Cc1cc(Cl)ccc1OCC(=O)N1CCCCC1	-9	0	8	13	1	nt
CSc1ccc(C(=O)C2CCCN(C(=O)c3ccc4c(c3)no[n+]4[O-])C2)cc1 (configuration not stated)	18*	-3	-9	-107	-18	44*
Cc1ccc(F)c(S(=O)(=O)NC(=O)C2(C)CCN2C(=O)Cc2ccsc2)c1 (configuration not stated)	nt	nt	-13	nt	1	nt
N/C(=N\OC(=O)c1cccc(F)c1)c1cccc([N+](=O)[O-])c1	15*	-18	-6	-62	-31	22
CCOc1cc([N+](=O)[O-])cc2c1C(=O)Nc1ccccc1O2	14*	-10	-4	-20	-8	11
CCOc1ccc(Cl)cc1-c1cc(C(=O)NCc2ccccc2OC)[nH]n1	nt	nt	-1	nt	6	nt
Cc1ccc(/C=N/NC(=O)CSc2nnc(-c3ccc(Cl)cc3)n2-c2ccc(Cl)cc2)o1	28*	-52	-28	-253	-47	163*
C=CCC(C(=O)OC)(C(=O)OC)c1ccc([N+](=O)[O-])cc1[N+](=O)[O-]	14*	2	-13	-35	1	4
COc1ccc(S(=O)(=O)N2CCOCC2)cc1NC(=O)C1CC(=O)N(c2ccc3c(c2)OCCO3)C1 (configuration not stated)	nt	nt	0	nt	3	nt
CC12CC3CC1C(C(=O)O2)C3C(=O)O (configuration not stated)	nt	5	-2	nt	-2	nt
COc1ccc2oc(C(=O)Nc3ccc(S(=O)(=O)N(C)C4CCN(C)CC4)cc3)c(C)c2c1	51*	-1	-6	4	-13	12
Cc1cc(C)nc(/N=C(\N)Nc2ccc(OCCC(C)C)cc2)n1	16*	-1	-19	-3	-3	7
CC(C)[C@H](NC(=O)OC(C)(C)C)c1cc(C(=O)NCCc2c[nH]c3ccccc23)c(N)s1	nt	nt	19	nt	nt	nt
CCOC(=O)C1(C)CCN1C(=O)c1cccs1 (configuration not stated)	nt	nt	-3	nt	0	nt
CSc1ccc(C2=C/C(=C3/SC(=S)NC3=O)c3ccccc3O2)cc1	nt	76*	-2	nt	45*	nt
O=C(C[C@H]1CC[C@@H]2[C@H](COC[C@@H](O)CN2Cc2cccc(F)c2)O1)NCC1CCCCC1	nt	nt	-11	nt	nt	nt
COc1ccc(C(=O)O/N=C(\N)Cc2ccc(Cl)c(Cl)c2)cc1OC	12	-6	8	-86	-43	nt
N#Cc1c2ccc([N+](=O)[O-])cc2[n+]([O-])n1-c1ccccc1	13*	nt	-23	-237	-15	12
COc1ccccc1NC(=O)COc1ccc(/C=N/NC(=O)CSCc2ccc(Cl)cc2)cc1	-4	2	15	64*	6	nt
CS(=O)(=O)c1cnc(-c2ccccc2)nc1Sc1ccc(F)cc1	18*	-3	-23	-17	0	13
COC(=O)c1ccc2c(=O)n(CCCCCC(=O)N3CCN(c4ccc(F)cc4)CC3)c(=O)[nH]c2c1	47*	-8	-34	-35	-10	35
CCOc1ccc2nc3cc(NCc4ccc(OC)cc4)ccc3c(N)c2c1	30*	-10	-12	-15	-12	-4
Cc1cc(O)ccc1C1(c2ccc(O)cc2C)OC(=O)c2ccccc21	2	28	-12	5	5	nt
O=C(Nc1ccc(-c2nc3ccccc3o2)cc1)c1ccc(N2CCOCC2)c([N+](=O)[O-])c1	29*	8	-36	9	7	24
CC(C)OC(=O)c1sc2nc(-c3ccccc3)ccc2c1N	1	-12	48*	7	-7	nt
SMILES	APJ agonist	CCR6 antag	EBI2 block	APJ antagonist	CXCR6 inh	APJ ag confirm
CCCSc1nc(O)c(C2OC(=O)c3c2ccc(OC)c3OC)c(=O)n1-c1ccccc1 (configuration not stated)	23*	10	6	10	6	39
CC(C)(C)C(C(=O)NCc1ccccc1)N1CCN(CCN2CCOCC2)CC1 (configuration not stated)	nt	nt	-13	nt	nt	nt
NS(=O)(=O)c1ccc(Oc2ccc(S(N)(=O)=O)cc2)cc1	1	0	-5	0	4	nt
Nc1nnc(SCC(=O)OCC(=O)c2ccccc2)s1	-2	-2	3	-6	-2	nt
COc1cccc(CNc2ccc(C)c(Cl)c2)c1	-1	14	-11	20	-1	nt
Cc1cc(NCc2ccccn2)n2nc(C)c(-c3ccc(Cl)cc3)c2n1	1	51*	-3	-8	21	nt
Cc1ccc(C(=O)CNc2ccc(C)cc2C)cc1	-9	79*	2	11	31	nt
COc1ccc(C(C)(O)c2nc(-c3ccncc3)cs2)cc1 (configuration not stated)	nt	nt	9	nt	-10	nt
Cc1cc(C)n2nc(SCC(=O)Nc3c(C)nn(-c4ccccc4)c3C)nc2n1	39*	2	2	3	3	29
CC(C)c1ccc(C2CC(=O)c3cnc(N4CCc5ccccc5C4)nc3C2)cc1 (configuration not stated)	1	1	-7	15	6	nt
COc1ccc(C(C(=O)c2ccccc2)c2ccccc2)cc1 (configuration not stated)	nt	nt	11	nt	nt	nt
COc1ccc(C(=O)O/N=C(\N)Cc2ccc([N+](=O)[O-])cc2)c(OC)c1	21*	-12	5	-24	-10	32
CCOc1ccc(N=C2C(=O)N(CN3CCOCC3)c3ccccc32)cc1	-11	59*	-12	38	19	nt
CCOc1cc2[nH]c(=S)n(CCN3CCC(C)CC3)c(=O)c2cc1OCC	27*	14	0	-1	-2	13
CNC(=O)C1Cc2c(-c3ccc(Cl)cc3)ccnc2O1 (configuration not stated)	nt	nt	-1	nt	-7	nt
CC(C)(C)OC(=O)NCCCCCc1cn([C@@H](CO)C(=O)NCCCCCCCCCCC(=O)N2CCN(C(=O)OC(C)(C)C)CC2)nn1	45*	-17	-47	-78	-11	52*
CN(C)CCCN(C(=O)c1cc2cc([N+](=O)[O-])ccc2s1)c1nc2cc3c(cc2s1)OCCO3	43*	26	-14	-4	6	21
CC(=O)Nc1cc(-c2ccccc2)cn2c(-c3cccc(C(C)=O)c3)cnc12	nt	nt	21	nt	15	nt
COc1ccc(NC(=O)C2(C)CCN2C(=O)c2ccc(C(C)(C)C)cc2)cc1OC (configuration not stated)	nt	nt	-4	nt	-10	nt
Cc1ccc(S(=O)(=O)N2C(=O)CCC2C(=O)O/N=C(\N)c2cccc([N+](=O)[O-])c2)cc1 (configuration not stated)	37*	-41	-9	-132	-36	23
C[C@H](CO)N1C[C@H](C)[C@@H](CN(C)S(=O)(=O)c2ccc(C#N)cc2)OCc2cn(nn2)CCCC1=O	nt	nt	0	nt	0	nt
